Data reported in ChEMBL document CHEMBL4130483, “Leishmanicidal and cytotoxic activity of hederagenin-bistriazolyl derivatives” (Eur J Med Chem, 2017).
pEC50, pIC50: −log10 of the molar value.

What was measured:
[1] = system: A2780; test: Cytotoxicity against human A2780 cells assessed as reduction in cell viability incubated fro 96 hrs by SRB assay; format: functional, cell-based; settings: A2780, 96 h
Procedure, shortened: (§1)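 Sulforhodamine B photometric assay after 96 h treatment. Monolayers were grown in RPMI 1640 with L-glutamine, 10% heat-inactivated FBS and penicillin/streptomycin at 37 °C in humidified 5% CO2. Cut-off was 30 μM, or 60 μM for the parent. EC50 was averaged from at least three independent experiments, each in four replicates. Betulinic acid was the positive standard.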

[2] = system: SW-1736; test: Cytotoxicity against human SW1736 cells assessed as reduction in cell viability incubated fro 96 hrs by SRB assay; format: functional, cell-based; settings: SW-1736, 96 h; procedure, shortened: as §1
[3] = system: HT-29; test: Cytotoxicity against human HT-29 cells assessed as reduction in cell viability incubated fro 96 hrs by SRB assay; format: functional, cell-based; settings: HT-29, 96 h; procedure, shortened: as §1
[4] = system: A-375; test: Cytotoxicity against human A375 cells assessed as reduction in cell viability incubated fro 96 hrs by SRB assay; format: functional, cell-based; settings: A-375, 96 h; procedure, shortened: as §1
[5] = system: Leishmania infantum; test: Antileishmanial activity against Leishmania infantum MHOM/BR/70/BH46 intracellular amastigotes infected in canine DH82 cells assessed as as inhibition of cell growth at 1000 uM incubated for 48 hrs by ELISA method; format: functional; settings: MHOM/BR/70/BH46, DH82, 48 h, read-out: GI
[6] = system: FaDu; test: Cytotoxicity against human FADU cells assessed as reduction in cell viability incubated fro 96 hrs by SRB assay; format: functional, cell-based
[7] = Selectivity index, ratio of CC50 for dog DH82 cells to IC50 for antileishmanial activity against Leishmania infantum MHOM/BR/70/BH46 intracellular amastigotes infected in canine DH82 cells; format: toxicity, cell-based; settings: read-out: Ratio CC50/IC50
Procedure, shortened: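 SI = CC50 in DH82 macrophages (MTT) divided by IC50 against intracellular L. infantum BH46 amastigotes.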

[8] = Cytotoxicity in African green monkey BGM cells assessed as reduction in cell viability incubated for 48 hrs by MTT assay; format: cell-based; settings: chlorocebus aethiops
Procedure, shortened: (§2)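 MTT colorimetric assay with microscopic monitoring. CC50 is the concentration cytotoxic to 50% of BGM or HepG2 cells. Potassium antimonyl tartrate trihydrate was the positive control.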

[9] = Selectivity index, ratio of CC50 for human HepG2 cells to IC50 for antileishmanial activity against Leishmania infantum MHOM/BR/70/BH46 intracellular amastigotes infected in canine DH82 cells; format: toxicity, cell-based; settings: read-out: Ratio CC50/IC50
Procedure, shortened: (§3)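 SI = CC50 in BGM or HepG2 cells (MTT) divided by the intracellular amastigote IC50.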

[10] = system: Leishmania infantum; test: Antileishmanial activity against Leishmania infantum MHOM/BR/70/BH46 intracellular amastigotes infected in canine DH82 cells assessed as as inhibition of cell growth incubated for 48 hrs by ELISA method; format: functional, organism-based; settings: MHOM/BR/70/BH46, DH82, 48 h
Procedure, shortened: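 L. infantum BH46 intracellular amastigotes. Phase II testing at 0.1, 1.0, 10 and 100 μM. IC50 is the concentration inhibiting in vitro growth by 50%, taken from dose-response curves (log concentration vs inhibition) run in four replicates. Potassium antimonyl tartrate trihydrate served as positive control.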

[11] = Cytotoxicity in human HepG2 cells assessed as reduction in cell viability incubated for 48 hrs by MTT assay; format: cell-based; procedure, shortened: as §2
[12] = Selectivity index, ratio of CC50 for African green monkey BGM cells to IC50 for antileishmanial activity against Leishmania infantum MHOM/BR/70/BH46 intracellular amastigotes infected in canine DH82 cells; format: toxicity, cell-based; settings: read-out: Ratio CC50/IC50; procedure, shortened: as §3
[13] = Cytotoxicity in dog DH82 cells assessed as reduction in cell viability incubated for 48 hrs by MTT assay; format: cell-based, Canis lupus familiaris
Procedure, shortened: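 DH82 canine macrophage viability was monitored microscopically and by MTT colorimetric assay. CC50 is the concentration cytotoxic to 50% of DH82 cells. Potassium antimonyl tartrate trihydrate was the positive control.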

[14] = system: Leishmania infantum; test: Antiparasitic activity against Leishmania infantum; format: functional, organism-based

SMILES	pEC50 [1]	pEC50 [2]	pEC50 [3]	pEC50 [4]	inhibition of growth at 1000 µM [5] [%]	pEC50 [6]	selectivity ratio [7]	CC50 at 48 h [8] [µM]	selectivity ratio [9]	pIC50 [10]	CC50 at 48 h [11] [µM]	selectivity ratio [12]	CC50 at 48 h [13] [µM]	pIC50 [14]
CC1(C)CC[C@]2(C(=O)OCc3cn(CC(=O)c4ccc5ccccc5c4)nn3)CC[C@]3(C)C(=CC[C@@H]4[C@@]5(C)CC[C@H](O)[C@@](C)(COCc6cn(CC(=O)c7ccc8ccccc8c7)nn6)[C@@H]5CC[C@]43C)[C@@H]2C1	< 4.52	< 4.52	< 4.52	< 4.52	71.5	< 4.52	–	–	–	–	–	–	–	–
C#CCOC[C@@]1(C)[C@@H]2CC[C@]3(C)[C@H](CC=C4[C@@H]5CC(C)(C)CC[C@]5(C(=O)OCC#C)CC[C@]43C)[C@@]2(C)CC[C@@H]1O	–	–	–	–	77.2	–	9	99	3.7	4.54	104	3.5	259	–
CC1(C)CC[C@]2(C(=O)OCc3cn(Cc4ccc(Br)cc4)nn3)CC[C@]3(C)C(=CC[C@@H]4[C@@]5(C)CC[C@H](O)[C@@](C)(COCc6cn(Cc7ccc(Br)cc7)nn6)[C@@H]5CC[C@]43C)[C@@H]2C1	< 4.52	< 4.52	< 4.52	< 4.52	9.8	< 4.52	–	–	–	–	–	–	–	–
CC1(C)CC[C@]2(C(=O)OCc3cn(Cc4cccc(Cl)c4)nn3)CC[C@]3(C)C(=CC[C@@H]4[C@@]5(C)CC[C@H](O)[C@@](C)(COCc6cn(Cc7cccc(Cl)c7)nn6)[C@@H]5CC[C@]43C)[C@@H]2C1	< 4.52	< 4.52	< 4.52	< 4.52	41.8	< 4.52	–	–	–	–	–	–	–	–
C=C(C)[C@@H]1CC[C@]2(C(=O)O)CC[C@]3(C)[C@H](CC[C@@H]4[C@@]5(C)CC[C@H](O)C(C)(C)[C@@H]5CC[C@]43C)[C@@H]12 [BETULINIC ACID]	–	4.79	–	4.92	–	4.87	–	–	–	–	–	–	–	–
CC1(C)CC[C@]2(C(=O)OCc3cn(CC(=O)c4ccccc4)nn3)CC[C@]3(C)C(=CC[C@@H]4[C@@]5(C)CC[C@H](O)[C@@](C)(COCc6cn(CC(=O)c7ccccc7)nn6)[C@@H]5CC[C@]43C)[C@@H]2C1	< 4.52	< 4.52	< 4.52	< 4.52	0	< 4.52	–	–	–	–	–	–	–	–
CC1(C)CC[C@]2(C(=O)OCc3cn(Cc4ccc(F)cc4F)nn3)CC[C@]3(C)C(=CC[C@@H]4[C@@]5(C)CC[C@H](O)[C@@](C)(COCc6cn(Cc7ccc(F)cc7F)nn6)[C@@H]5CC[C@]43C)[C@@H]2C1	< 4.52	< 4.52	< 4.52	< 4.52	52.4	< 4.52	0.9	99.7	0.7	3.81	105	0.6	140	–
CC1(C)CC[C@]2(C(=O)OCc3cn(Cc4ccccc4)nn3)CC[C@]3(C)C(=CC[C@@H]4[C@@]5(C)CC[C@H](O)[C@@](C)(COCc6cn(Cc7ccccc7)nn6)[C@@H]5CC[C@]43C)[C@@H]2C1	< 4.52	< 4.52	< 4.52	< 4.52	17.7	< 4.52	–	–	–	–	–	–	–	–
CC1(C)CC[C@]2(C(=O)OCc3cn(Cc4cccc([N+](=O)[O-])c4)nn3)CC[C@]3(C)C(=CC[C@@H]4[C@@]5(C)CC[C@H](O)[C@@](C)(COCc6cn(Cc7cccc([N+](=O)[O-])c7)nn6)[C@@H]5CC[C@]43C)[C@@H]2C1	< 4.52	< 4.52	< 4.52	< 4.52	21.4	< 4.52	–	–	–	–	–	–	–	–
CC1(C)CC[C@]2(C(=O)O)CC[C@]3(C)C(=CC[C@@H]4[C@@]5(C)CC[C@H](O)[C@@](C)(CO)[C@@H]5CC[C@]43C)[C@@H]2C1 [HEDERAGENIN]	< 4.22	< 4.22	< 4.22	< 4.22	55.5	< 4.22	> 10	57	> 16.2	–	> 1000	0.9	> 1000	4.21
CC1(C)CC[C@]2(C(=O)OCc3cn(Cc4ccc(F)cc4F)nn3)CC[C@]3(C)C(=CC[C@@H]4[C@@]5(C)CC[C@H](O)[C@@](C)(CO)[C@@H]5CC[C@]43C)[C@@H]2C1	–	–	–	–	–	–	–	–	–	–	–	–	–	4.96
CC1(C)CC[C@]2(C(=O)OCc3cn(Cc4ccccc4Cl)nn3)CC[C@]3(C)C(=CC[C@@H]4[C@@]5(C)CC[C@H](O)[C@@](C)(COCc6cn(Cc7ccccc7Cl)nn6)[C@@H]5CC[C@]43C)[C@@H]2C1	< 4.52	< 4.52	4.57	< 4.52	4.1	< 4.52	–	–	–	–	–	–	–	–
CC1(C)CC[C@]2(C(=O)OCc3cn(Cc4ccccc4[N+](=O)[O-])nn3)CC[C@]3(C)C(=CC[C@@H]4[C@@]5(C)CC[C@H](O)[C@@](C)(CO)[C@@H]5CC[C@]43C)[C@@H]2C1	–	–	–	–	–	–	–	–	–	–	–	–	–	4.47 to 4.49
Cc1cccc(Cn2cc(COC[C@@]3(C)[C@@H]4CC[C@]5(C)[C@H](CC=C6[C@@H]7CC(C)(C)CC[C@]7(C(=O)OCc7cn(Cc8cccc(C)c8)nn7)CC[C@]65C)[C@@]4(C)CC[C@@H]3O)nn2)c1	< 4.52	< 4.52	< 4.52	< 4.52	31.3	< 4.52	–	–	–	–	–	–	–	–
Cc1ccc(Cn2cc(COC[C@@]3(C)[C@@H]4CC[C@]5(C)[C@H](CC=C6[C@@H]7CC(C)(C)CC[C@]7(C(=O)OCc7cn(Cc8ccc(C)cc8)nn7)CC[C@]65C)[C@@]4(C)CC[C@@H]3O)nn2)cc1	4.54	< 4.52	4.66	4.58	0	< 4.52	–	–	–	–	–	–	–	–
CC1(C)CC[C@]2(C(=O)NCc3cn(Cc4ccccc4[N+](=O)[O-])nn3)CC[C@]3(C)C(=CC[C@@H]4[C@@]5(C)CC[C@H](O)[C@@](C)(CO)[C@@H]5CC[C@]43C)[C@@H]2C1	–	–	–	–	–	–	–	–	–	–	–	–	–	5.22 to 5.70
CC1(C)CC[C@]2(C(=O)OCc3cn(Cc4cccc(Br)c4)nn3)CC[C@]3(C)C(=CC[C@@H]4[C@@]5(C)CC[C@H](O)[C@@](C)(COCc6cn(Cc7cccc(Br)c7)nn6)[C@@H]5CC[C@]43C)[C@@H]2C1	< 4.52	< 4.52	< 4.52	< 4.52	7.8	< 4.52	–	–	–	–	–	–	–	–
CC1(C)CC[C@]2(C(=O)OCc3cn(Cc4ccccc4[N+](=O)[O-])nn3)CC[C@]3(C)C(=CC[C@@H]4[C@@]5(C)CC[C@H](O)[C@@](C)(COCc6cn(Cc7ccccc7[N+](=O)[O-])nn6)[C@@H]5CC[C@]43C)[C@@H]2C1	< 4.52	< 4.52	< 4.52	< 4.52	35	< 4.52	–	–	–	–	–	–	–	–
CC1(C)CC[C@]2(C(=O)OCc3cn(Cc4ccccc4Br)nn3)CC[C@]3(C)C(=CC[C@@H]4[C@@]5(C)CC[C@H](O)[C@@](C)(COCc6cn(Cc7ccccc7Br)nn6)[C@@H]5CC[C@]43C)[C@@H]2C1	< 4.52	< 4.52	< 4.52	< 4.52	53.4	< 4.52	–	–	–	–	–	–	–	–
CC1(C)CC[C@]2(C(=O)NCc3cn(Cc4ccc(Cl)cc4)nn3)CC[C@]3(C)C(=CC[C@@H]4[C@@]5(C)CC[C@H](O)[C@@](C)(CO)[C@@H]5CC[C@]43C)[C@@H]2C1	–	–	–	–	–	–	–	–	–	–	–	–	–	5.22 to 5.70
CC1(C)CC[C@]2(C(=O)OCc3cn(Cc4ccc(Cl)cc4)nn3)CC[C@]3(C)C(=CC[C@@H]4[C@@]5(C)CC[C@H](O)[C@@](C)(COCc6cn(Cc7ccc(Cl)cc7)nn6)[C@@H]5CC[C@]43C)[C@@H]2C1	< 4.52	< 4.52	< 4.52	< 4.52	1.6	< 4.52	–	–	–	–	–	–	–	–
